Source: ChEMBL document CHEMBL2016466, “Design, synthesis, and biological evaluation of new diaminoquinazolines as β-catenin/Tcf4 pathway inhibitors” (J Med Chem, 2012)

Key:
HCT-116 [1] = assay: Growth inhibition of human HCT116 cells assessed as viable cells after 3 days using resazurin by […] assay; assay type: functional, cell-based; conditions: HCT-116, 72 h
Summary of the method: (§1)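 Cells grown in RPMI 1640 + 10% FBS + penicillin/streptomycin, trypsinized and seeded at 2 × 10³ cells/well. Compound added 24 h later as a concentration curve starting at 10 μg/mL with nine further 2-fold dilutions. After 3 days of exposure, viability was read with CellTiter-Blue (resazurin to resorufin). IC50 is the average of three separate experiments.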

SW480 = assay: Growth inhibition of human SW480 cells assessed as viable cells after 3 days using resazurin by […] assay; assay type: functional, cell-based; conditions: SW480, 72 h; summary of the method: as §1
TCF4/beta-catenin = TCF4/beta-catenin (Homo sapiens, UniProt P35222+Q9NQB0); assay: Inhibition of beta-catenin/TCF4 pathway expressed in HCT116 cells containing delta45S mutant after 24 hrs by luciferase reporter gene assay; assay type: cell-based; conditions: hct-116
TCF4/beta-catenin, sequence (P35222 2-781 limits assumed, stated change not applied): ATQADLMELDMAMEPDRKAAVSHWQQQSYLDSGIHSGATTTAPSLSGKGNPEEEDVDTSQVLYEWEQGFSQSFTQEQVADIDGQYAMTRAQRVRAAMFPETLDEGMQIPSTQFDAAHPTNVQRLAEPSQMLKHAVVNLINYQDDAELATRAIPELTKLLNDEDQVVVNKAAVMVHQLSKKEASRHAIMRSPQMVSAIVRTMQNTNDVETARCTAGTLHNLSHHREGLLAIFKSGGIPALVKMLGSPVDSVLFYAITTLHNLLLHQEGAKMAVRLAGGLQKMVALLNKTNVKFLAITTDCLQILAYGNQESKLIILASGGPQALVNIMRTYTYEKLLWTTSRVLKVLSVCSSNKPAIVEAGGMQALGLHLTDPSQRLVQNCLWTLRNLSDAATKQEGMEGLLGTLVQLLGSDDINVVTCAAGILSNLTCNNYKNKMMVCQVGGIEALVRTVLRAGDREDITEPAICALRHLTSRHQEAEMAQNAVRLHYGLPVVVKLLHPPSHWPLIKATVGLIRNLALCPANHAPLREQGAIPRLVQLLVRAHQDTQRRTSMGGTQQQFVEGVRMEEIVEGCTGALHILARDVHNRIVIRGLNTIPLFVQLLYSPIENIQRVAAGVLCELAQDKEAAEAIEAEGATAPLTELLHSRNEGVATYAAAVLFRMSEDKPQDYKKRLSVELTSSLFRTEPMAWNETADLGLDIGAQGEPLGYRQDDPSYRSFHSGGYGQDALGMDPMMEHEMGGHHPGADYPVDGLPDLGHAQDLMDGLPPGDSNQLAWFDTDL
TCF4/beta-catenin, sequence (Q9NQB0 whole entry, stated change not applied): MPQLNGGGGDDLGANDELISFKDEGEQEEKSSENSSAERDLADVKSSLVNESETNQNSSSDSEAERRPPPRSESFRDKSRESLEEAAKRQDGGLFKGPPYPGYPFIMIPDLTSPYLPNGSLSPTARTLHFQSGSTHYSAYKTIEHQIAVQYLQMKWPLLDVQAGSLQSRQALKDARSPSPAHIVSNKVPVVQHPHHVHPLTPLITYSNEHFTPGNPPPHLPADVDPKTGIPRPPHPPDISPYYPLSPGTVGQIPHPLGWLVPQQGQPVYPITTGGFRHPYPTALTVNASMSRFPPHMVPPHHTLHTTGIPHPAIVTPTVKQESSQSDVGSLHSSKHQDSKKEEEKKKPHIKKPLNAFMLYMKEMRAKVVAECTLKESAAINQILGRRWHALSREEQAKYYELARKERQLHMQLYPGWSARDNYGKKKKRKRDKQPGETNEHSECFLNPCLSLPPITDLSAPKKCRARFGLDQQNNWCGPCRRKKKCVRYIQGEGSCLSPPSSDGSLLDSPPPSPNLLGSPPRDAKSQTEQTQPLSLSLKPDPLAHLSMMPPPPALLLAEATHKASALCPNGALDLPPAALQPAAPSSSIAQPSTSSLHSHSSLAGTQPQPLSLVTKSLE
Summary of the method: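 HCT116 cells at 1 × 10⁴/well, cotransfected with 50 ng TOP-FLASH reporter (Tcf4 binding sites) and 50 ng pTK-β-gal as internal control. At 4 h post-transfection, fresh medium with compound at various concentrations was added. Firefly luciferase was read 24 h after compound addition, normalized to β-galactosidase and expressed as a percentage of control luciferase activity.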

[2] = Ratio of IC50 for human HCT116 cells to IC50 for […]/TCF4 pathway expressed in HCT116 cells; assay type: cell-based; conditions: HCT-116
HCT-116 [3] = assay: Growth inhibition of human HCT116 cells assessed as clonogenic growth after 9 days using crystal violet staining; assay type: functional, cell-based; conditions: HCT-116, 216 h
Summary of the method: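 HCT116 cells in RPMI 1640 + 10% FBS + penicillin/streptomycin, plated at 300 cells/well in six-well plates 8 h before treatment with or without inhibitor (highest final concentration 1.5 μM). Incubated 9 days, then fixed with 10% acetic acid in methanol, stained with 0.05% crystal violet and colonies counted. IC50 is the average of three separate experiments.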

[4] = Solubility of the compound in water; assay type: physicochemical; conditions: buffer

| Structure (SMILES) | IC50 (HCT-116 [1]) | IC50 (SW480) | IC50 (TCF4/beta-catenin) | IC50 (HCT-116 [3]) | solubility [4] | Ratio IC50 [2] |
| --- | --- | --- | --- | --- | --- | --- |
| CNc1nc(NCc2ccc(C(=O)Nc3ccc(F)cc3)cc2)c2ccccc2n1 | 2.9 µM | 4.1 µM | – | – | – | – |
| CN(C)c1nc(NCc2ccc(C(=O)N3CCC(C(=O)NCc4ccc(F)cc4)CC3)cc2)c2ccccc2n1 | 5.7 µM | 5.5 µM | – | – | – | – |
| C=CCNc1nc(NCc2ccc(C(=O)Nc3ccc(F)cc3)cc2)c2cc(C)ccc2n1 | 13 µM | 10 µM | – | – | – | – |
| CNc1nc(NCc2ccc(NC(=O)c3ccc(CN4CCN(C)CC4)cc3)cc2)c2ccccc2n1 | 10 µM | 11 µM | – | – | – | – |
| CNc1nc(NCc2ccc(C(=O)NCCc3ccc(F)cc3)cc2)c2cc(C)ccc2n1 | 1.1 µM | 1.5 µM | 1 µM | – | – | – |
| Cc1ccc(S(=O)(=O)Nc2ccc(CNc3nc(N(C)C)nc4ccccc34)cc2)cc1 | 11 µM | 13 µM | – | – | – | – |
| CCCNc1nc(NCc2ccc(C(=O)N3CCC(C(=O)NCc4ccc(F)cc4)CC3)cc2)c2cc(C)ccc2n1 | 4.6 µM | 5.2 µM | – | – | – | – |
| CCCNc1nc(NCc2ccc(C(=O)NC3CCN(C(=O)c4ccc(F)cc4)CC3)cc2)c2cc(C)ccc2n1 | 6.8 µM | 5.5 µM | – | – | – | – |
| CNc1nc(NCc2ccc(NS(=O)(=O)c3ccc(C)cc3)cc2)c2ccccc2n1 | 5.8 µM | 4.9 µM | – | – | – | – |
| CCCNc1nc(NCc2ccc(NC(=O)c3ccc(F)cc3)cc2)c2ccccc2n1 | 1.7 µM | 2 µM | 2.5 µM | – | – | 2 |
| CN(C)c1nc(NCc2ccc(NC(=O)c3ccncc3)cc2)c2ccccc2n1 | 15 µM | 11 µM | – | – | – | – |
| CCNc1nc(NCc2ccc(C(=O)N[C@H]3C[C@@H]3c3ccccc3)cc2)c2cc(C)ccc2n1 (relative stereo) | 1.7 µM | 1.8 µM | 3.5 µM | – | – | – |
| CCCNc1nc(NCc2ccc(C(=O)Nc3ccc(Cl)nc3)cc2)c2cc(C)ccc2n1 | 1.5 µM | 2.1 µM | 2.5 µM | – | – | – |
| Cc1ccc2nc(N3CCNC(C)C3)nc(NCc3ccc(C(=O)NC4CCN(Cc5ccc(F)cc5)CC4)cc3)c2c1 (racemic) | 2 µM | 1 µM | > 5 µM | – | – | – |
| CCNc1nc(NCc2ccc(NC(=O)c3ccc(F)cc3)cc2)c2ccccc2n1 | 1.4 µM | 2.3 µM | 3 µM | – | – | 2 |
| Cc1ccc2nc(N3CCNC(C)C3)nc(NCc3ccc(C(=O)NCc4ccc(F)cc4)cc3)c2c1 (racemic) | 2.9 µM | 1.4 µM | – | – | – | – |
| CC1CN(c2nc(NCc3ccc(C(=O)Nc4ccc(F)cc4)cc3)c3ccccc3n2)CCN1 (racemic) | 2.8 µM | 3.2 µM | > 5 µM | – | – | – |
| CCCNc1nc(NCc2ccc(C(=O)Nc3ccc(F)cc3)cc2)c2ccccc2n1 | 1.5 µM | 1.6 µM | 3 µM | 0.684 µM | – | – |

| Structure (SMILES) | IC50 (HCT-116 [1]) | IC50 (SW480) | IC50 (TCF4/beta-catenin) | IC50 (HCT-116 [3]) | solubility [4] | Ratio IC50 [2] |
| --- | --- | --- | --- | --- | --- | --- |
| CCCCNc1nc(NCc2ccc(C(=O)Nc3ccc(F)cc3)cc2)c2ccccc2n1 | 1.4 µM | 1 µM | 1.5 µM | 0.381 µM | – | – |
| Cc1ccc2nc(N(C)C)nc(NCc3ccc(C(=O)NC4CCN(Cc5ccc(F)cc5)CC4)cc3)c2c1 | 0.8 µM | 1.1 µM | 2.5 µM | 0.313 µM | – | – |
| CN(C)c1nc(NCc2ccc(C(=O)Nc3ccc(F)cc3)cc2)c2ccccc2n1 | 1.9 µM | 2.6 µM | 3 µM | – | – | – |
| O=C(Nc1ccc(F)cc1)c1ccc(CNc2nc(NC3CC3)nc3ccccc23)cc1 | 2.7 µM | 2.6 µM | – | – | – | – |
| O=S(=O)(Nc1ccc(CNc2nc(NC3CC3)nc3ccccc23)cc1)c1ccc(F)cc1 | 4.9 µM | 4.1 µM | – | – | – | – |
| Cc1ccc2nc(N(C)C)nc(NCc3ccc(C(=O)NCc4ccc(F)cc4)cc3)c2c1 | 0.9 µM | 1.1 µM | 2 µM | 0.298 µM | – | – |
| CN(C)CCCNc1nc(NCc2ccc(NC(=O)c3ccc(F)cc3)cc2)c2ccccc2n1 | 10 µM | 14 µM | – | – | – | – |
| CCCNc1nc(NCc2ccc(C(=O)N3CCC(C(=O)NCc4ccc(F)cc4)CC3)cc2)c2ccccc2n1 | 5.5 µM | 5.7 µM | – | – | – | – |
| CCNc1ncc(C)c(NCc2ccc(NC(=O)c3ccc(F)cc3)cc2)n1 | > 20 µM | > 20 µM | – | – | – | – |
| CCCNc1nc(NCc2ccc(C(=O)NCCc3ccc(F)cc3)cc2)c2cc(C)ccc2n1 | 1.6 µM | 1.6 µM | 2 µM | – | – | – |
| CNc1ncc(Br)c(NCc2ccc(NC(=O)c3ccc(F)cc3)cc2)n1 | > 20 µM | > 20 µM | – | – | – | – |
| CN(C)CCCNc1nc(NCc2ccc(NC(=O)c3ccc(CN4CCN(C)CC4)cc3)cc2)c2ccccc2n1 | > 20 µM | > 20 µM | – | – | – | – |
| CN(C)c1nc(NCc2ccc(NC(=O)c3ccc(F)cc3)cc2)c2ccccc2n1 | 1.3 µM | 2.2 µM | – | – | – | – |
| Cc1ccc2nc(N(C)C)nc(NCc3ccc(C(=O)NCCc4ccc(F)cc4)cc3)c2c1 | 0.6 µM | 1.4 µM | 1.5 µM | 0.264 µM | – | – |
| CNc1ncc(C)c(NCc2ccc(NC(=O)c3ccc(F)cc3)cc2)n1 | > 20 µM | > 20 µM | – | – | – | – |
| C=CCNc1nc(NCc2ccc(C(=O)NC3CCN(C(=O)c4ccc(F)cc4)CC3)cc2)c2cc(C)ccc2n1 | 6.9 µM | 5.2 µM | – | – | – | – |
| Cc1ccc2nc(N(C)C)nc(NCc3ccc(C(=O)N4CCC(C(=O)NCc5ccc(F)cc5)CC4)cc3)c2c1 | 5.6 µM | 5.6 µM | – | – | – | – |

Continued, in another order:

| IC50 (HCT-116 [1]) | IC50 (SW480) | IC50 (TCF4/beta-catenin) | IC50 (HCT-116 [3]) | solubility [4] | Structure (SMILES) | Ratio IC50 [2] |
| --- | --- | --- | --- | --- | --- | --- |
| 1.5 µM | 1.6 µM | – | – | – | CCNc1nc(NCc2ccc(NC(=O)c3ccc(F)cc3)cc2Cl)c2ccccc2n1 | – |
| 1.3 µM | 1.1 µM | 2.5 µM | – | – | Cc1ccc2nc(N(C)C)nc(NCc3ccc(C(=O)Nc4ccc(Cl)nc4)cc3)c2c1 | – |
| > 20 µM | > 20 µM | – | – | – | CNc1nc(NCc2ccc(NC(=O)c3ccncc3)cc2)c2ccccc2n1 | – |
| 1.6 µM | 2 µM | 3.5 µM | – | – | CNc1nc(NCc2ccc(NC(=O)c3ccc(F)cc3)cc2)c2ccccc2n1 | 2 |
| 1.2 µM | 1.3 µM | 3 µM | – | – | CNc1nc(NCc2ccc(C(=O)NC3CCN(Cc4ccc(F)cc4)CC3)cc2)c2cc(C)ccc2n1 | – |
| > 20 µM | > 20 µM | – | – | – | CCCNc1nc2ccccc2c(NCc2ccc(NC(=O)c3ccc(F)cc3)cc2)c1C#N | – |
| 5.3 µM | 4.8 µM | – | – | – | CNc1nc(NCc2ccc(NS(=O)(=O)c3ccc(F)cc3)cc2)c2ccccc2n1 | – |
| 2 µM | 2.3 µM | – | – | – | CNc1nc(NCc2ccc(NC(=O)c3ccc(F)cc3)cc2Cl)c2ccccc2n1 | – |
| > 20 µM | > 20 µM | – | – | – | CN1CCN(c2nc(NCc3ccc(NC(=O)c4ccncc4)cc3)c3ccccc3n2)CC1 | – |
| > 20 µM | > 20 µM | – | – | – | Cc1ccc(S(=O)(=O)Nc2ccc(CNc3nc(N4CCN(C)CC4)nc4ccccc34)cc2)cc1 | – |
| 1.2 µM | 1.3 µM | – | – | soluble | CCCNc1nc(NCc2ccc(C(=O)Nc3ccc(F)cc3)cc2)c2cc(C)ccc2n1 | – |
| 4.4 µM | 2.2 µM | – | – | – | CCCNc1nc(NCc2ccc(C(=O)NCc3ccc(F)cc3)cc2)c2cc(C)ccc2n1 | – |
| 14 µM | 11 µM | – | – | – | C=CCNc1nc(NCc2ccc(C(=O)Nc3ccc(F)cc3)cc2)c2ccccc2n1 | – |
| 1.3 µM | 2.4 µM | 3 µM | – | – | Cc1ccc2nc(N(C)C)nc(NCc3ccc(C(=O)N[C@H]4C[C@@H]4c4ccccc4)cc3)c2c1 (relative stereo) | – |
| 1.9 µM | 2.5 µM | 3.5 µM | – | – | CCNc1nc(NCc2ccc(C(=O)Nc3ccc(F)cc3)cc2)c2ccccc2n1 | – |
| 1.6 µM | 1.1 µM | 3 µM | – | – | CCCNc1nc(NCc2ccc(C(=O)NC3CCN(Cc4ccc(F)cc4)CC3)cc2)c2cc(C)ccc2n1 | – |
| 1.8 µM | 2.5 µM | – | – | – | CN1CCN(c2nc(NCc3ccc(NC(=O)c4ccc(F)cc4)cc3)c3ccccc3n2)CC1 | – |
| > 20 µM | > 20 µM | – | – | – | CNc1nc2ccccc2c(NCc2ccc(NC(=O)c3ccc(F)cc3)cc2)c1C#N | – |
